Source: PubChem (Broad Institute)
Vif inh: HIV Vif inhibition; HEK293T cells, Vif self-association by quenched fluorescence, imaging, 24 h; inhibition, % at 7.49 µM; 0.35% of 340,000 active; in the data active = inhibition above about 50%, passing the limit was not always enough
Glyco luc inh: N-linked glycosylation inhibition. D54 ERlucT glycosylation luciferase reporter, 24 h; percent of 100 nM tunicamycin response. reporter increase, % at 12.5 µM. 0.23% of 360,000 active;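 active = mean luciferase reporter signal, scaled so untreated is 0 and the glycosylation-blocking control 100, at or above a set limit in every replicate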;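 note: luciferase carries N-glycosylation sites so blocking glycosylation raises the light; 0% = median of neutral control wells and 100% = median of 100 nM tunicamycin wells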
PvdQ inh: P. aeruginosa PvdQ acylase inhibition; purified PvdQ acylase, fluorescence plate reader; inhibition, % at 10 µM; 0.063% of 340,000 active; AID 488965; in the data active = inhibition above about 30%, passing the limit was not always enough;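 note: 0% = vehicle neutral wells and 100% = reference inhibitor wells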
CAL PDZ FP-1: blocks peptide binding to human CAL PDZ domain | Q9HD26 | purified CAL PDZ, TMR-peptide fluorescence polarization, 1 h | inhibition, % at 20 µM | 0.02% of 330,000 active;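 active = highest replicate inhibition of at least 40%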;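 note: plate controls were DMSO neutral control wells for no effect and unlabeled competitor peptide control wells for full effect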
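Material: tagged CAL PDZ domain; buffer or medium: 25 mM sodium phosphate pH 7.4, 150 mM NaCl, TCEP, IgG, Thesit; compound dosing: single point, 20 µM; schedule: 1 h incubation at room temperature before polarization reading; measured by: FP readout, S and P plane fluorescence; read-out basis: percent inhibition from loss of millipolarization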
CDK5 p35 inh: inhibitors of human CDK5/p35 kinase | 0.01% of 330,000 active | Q00535+Q15078 | inhibition, % at 10 µM | AID 488839 | Recombinant CDK5/p35, ADP-Glo luminescence, 60 min;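 active = highest replicate inhibition of at least 50% and at least 75% of replicates reaching 50%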;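 note: plate controls were DMSO neutral control for no effect and GW8510 at 10 µM for full effect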
Target sequence (Q00535 whole entry, looked up): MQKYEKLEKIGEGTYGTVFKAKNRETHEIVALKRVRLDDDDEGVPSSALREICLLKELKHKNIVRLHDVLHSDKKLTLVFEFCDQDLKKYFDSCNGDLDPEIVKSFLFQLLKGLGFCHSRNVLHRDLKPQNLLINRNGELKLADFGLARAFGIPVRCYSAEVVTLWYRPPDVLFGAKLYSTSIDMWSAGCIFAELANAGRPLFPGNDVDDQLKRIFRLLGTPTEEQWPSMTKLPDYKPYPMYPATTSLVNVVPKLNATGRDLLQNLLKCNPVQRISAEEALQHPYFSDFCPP
Target sequence (Q15078 whole entry, looked up): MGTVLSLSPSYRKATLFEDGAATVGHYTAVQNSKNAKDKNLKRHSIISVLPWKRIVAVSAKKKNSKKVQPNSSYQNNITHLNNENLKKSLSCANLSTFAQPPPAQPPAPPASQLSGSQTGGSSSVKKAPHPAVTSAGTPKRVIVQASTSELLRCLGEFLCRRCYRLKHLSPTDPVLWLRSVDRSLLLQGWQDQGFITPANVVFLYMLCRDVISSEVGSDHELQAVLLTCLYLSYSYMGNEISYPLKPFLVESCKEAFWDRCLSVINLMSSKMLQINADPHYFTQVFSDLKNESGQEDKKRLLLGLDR
CAL PDZ FP-2: blocks peptide binding to the human CAL PDZ domain; purified CAL PDZ, TMR-peptide fluorescence polarization, 1 h; inhibition, % at 24.9 µM; 0.92% of 300,000 active; AID 602252;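 active = mean inhibition of at least 30% with at least half of replicates also reaching 30%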;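 note: 0% = DMSO neutral control and 100% = excess unlabeled competitor peptide PRC23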
* hit, by the source's call; u = inconclusive; x = not tested or not shown; + = active, no number. Shown are actives, neighbours in structure and some others; about 1.4% of the full set was active somewhere.

SMILES	Vif inh	Glyco luc inh	PvdQ inh	CAL PDZ FP-1	CDK5 p35 inh	CAL PDZ FP-2
CC(C)C(=O)N1CCCC1(C)C(=O)Nc1ccc(-n2cccc2)cc1 (stereo unspecified)	1	-1	x	x	x	x
CCCCOC(=O)/C(=C\c1ccc([N+](=O)[O-])o1)NC(=O)c1ccccc1	u	5	-14	x	0	41*
C=CC[C@@H](CC(=O)N[C@@H](CO)Cc1ccccc1)C(=O)N[C@H](C)COC(=O)[C@@H](CC=C)Cc1ccc(F)cc1	22	-2	2	-1	1	-3
COc1ccc(C(=O)Nc2cccc3ccccc23)cc1	-3	4	-17	-3	1	x
C[C@@H]1CN([C@H](C)CO)C(=O)CCCn2cc(nn2)CO[C@H]1CN(C)C(=O)Nc1cccc(C(F)(F)F)c1	0	1	x	x	x	x
OCCO	55*	0	5	0	-2	-2
COc1ccc(CNCc2c(O)c(Cl)cc3c(C)c(C)c(=O)oc23)c(OC)c1	-6	2	-68	-1	0	32*
Cc1ccc(S(=O)(=O)N(C)C[C@H]2OCc3cn(nn3)CCCC(=O)N([C@H](C)CO)C[C@@H]2C)cc1	x	1	x	x	x	x
Cc1nc(SCC(=O)N2CCCCCC2)[nH]c(=O)c1C	3	3	-10	-3	-1	-1
COc1ccc(CNC(=O)CN2C(=O)NC(c3ccccc3)(c3ccccc3)C2=O)cc1	110*	2	6	-1	1	9
c1ccc(-c2n[nH]c(-c3ccccc3)c2-c2nc3ccccc3[nH]2)cc1	0	31*	-7	-2	0	-4
COc1ccc(S(=O)(=O)N2CCC[C@H]2C(=O)NCc2ccc(Cl)cc2)cc1	-7	0	-11	0	-1	71*
Cn1c(=O)n(CC(=O)Nc2ccccc2)c2ccccc21	0	-1	-11	1	-2	-1
Cc1ccc(C)c(NC(=S)NCCN(C2CCCCC2)C2CCCC2)c1	-5	3	-14	-1	2	65*
O=C(Nc1cccc2ccccc12)c1ccc([N+](=O)[O-])o1	-3	27*	-7	-1	0	-7
Cc1cc(N2CCN(S(=O)(=O)c3ccc(Cl)c(Cl)c3)CC2)c2ccccc2n1	86*	1	3	0	-1	x
CCOc1ccc(-c2cn3ccccc3n2)cc1	1	-18	50*	-2	6	-3
Cc1ccc(SCCNC(=S)Nc2cc(C)ccc2C)cc1	x	2	-5	-1	1	-2
Cc1ccc(S(=O)(=O)NCCCCCCNS(=O)(=O)c2ccc(C)cc2)cc1	-2	-7	x	x	x	x
CN(C)c1nc(NCc2ccccc2)nc(Oc2ccc(=O)[nH]n2)n1	8	1	-11	0	-1	40*
CCCC(=O)Nc1cc(S(=O)(=O)N2CCCCC2)ccc1N1CCOCC1	-7	2	-10	0	1	59*
COCCN(C(=O)c1ccco1)c1nnc(-c2ccc(F)cc2)s1	-1	-1	-14	-2	2	40*
COc1ccc(C(=O)C2CCCN(C(=O)c3csc(SC)n3)C2)cc1F (stereo unspecified)	10	0	x	x	x	x
C#CCN(C(=O)c1ccc(OC2CCN(Cc3ccccn3)CC2)cc1)C1CCCCC1	1	-3	-13	1	1	55*
CCN(CC)C(=O)[C@H]1CC(CC(=O)NC(C)(C)C)C(=O)N2CCc3c([nH]c4ccccc34)[C@]12C (stereo partly specified)	x	1	-12	0	-1	-3
SMILES	Vif inh	Glyco luc inh	PvdQ inh	CAL PDZ FP-1	CDK5 p35 inh	CAL PDZ FP-2
CC(C)CCn1c(N2CCC(C(N)=O)CC2)nc2c1c(=O)[nH]c(=O)n2C	7	-1	-11	x	0	42*
COc1ccc(NC2=C(C)C(=O)CC2)cc1	21	32*	-6	0	0	-7
CC(C)Nc1nc(-c2ccccc2)nc(-n2ccnc2)n1	-6	3	-9	-2	1	1
O=C1Nc2ccccc2/C1=N/N=C/c1ccc(-c2ccc([N+](=O)[O-])cc2)o1	54*	3	-3	-2	-2	-2
CCOc1cccc(CN2CCCC(CNC(=O)c3cccc(OC)c3OC)C2)c1 (stereo unspecified)	-1	2	-8	x	-2	-5
CC(/C=C/c1ccc(O)cc1)=NNc1ccccc1	-5	-1	4	0	-1	x
CCCCNC(=O)NNC(=O)COc1cccc(C)c1C	4	2	-10	0	2	0
COc1ccc(C2OCC(C)([N+](=O)[O-])CO2)cc1 (stereo unspecified)	17	2	-5	-1	-3	-6
Cc1cnc(NC(=O)NCC2CCCC(CNC(=O)Nc3ncc(C)s3)C2)s1 (stereo unspecified)	-10	7	-16	-1	3	67*
COc1ccc(-c2c(NC(=O)C(C)C)n(C)c3ccccc3c2=O)cc1	-11	1	-4	-1	0	5
Cc1ccc(CN2CC(C(=O)N3CCN(c4ccccc4Cl)CC3)CC2=O)cc1 (stereo unspecified)	-3	-1	17	-1	0	-6
Cc1cc(S(=O)(=O)N2CCOCC2)ccc1OCC(=O)N1CCCC1	65*	3	-16	-3	-1	7
CN(c1ncnc(N)c1[N+](=O)[O-])C1CCS(=O)(=O)C1 (stereo unspecified)	-6	-10	3	11	1	4
N#CCC(=O)Nc1ccc(C(=O)OCC(=O)NC(=O)Nc2ccc3c(c2)OCCO3)cc1	9	0	-14	-2	1	62*
COC(=O)c1cc(S(=O)(=O)NCCN2CCN(c3ccccc3F)CC2)c[nH]1	-1	-1	-11	-1	1	47*
Cc1nnc(SCC(=O)NC(C)(C)C)n1NCc1c(F)cccc1Cl	16	2	-5	1	1	0
COC(=O)c1cc(S(=O)(=O)NCCc2ccc(SC)cc2)c[nH]1	-4	-3	-19	-1	1	76*
Cc1nn(-c2ccccc2)c2c1C(c1ccccc1)C(C#N)=C(N)O2 (stereo unspecified)	-1	-2	-7	0	2	-1
CSc1ccccc1NC(=O)CN1CCN(S(=O)(=O)c2ccccc2[N+](=O)[O-])CC1	-4	1	-20	-1	0	+
CCCN(CC(=O)Nc1ccccc1OC)C(=O)CSC(=S)N1CCCC1	-4	2	-5	0	-1	60*
COc1cccc(C(=O)/C=C/c2ccc(OCC#N)c(OC)c2)c1	-1	20	-4	0	1	-3
O=C1C=CC(=O)c2c(O)c(N3CCN(CCO)CC3)c(Cl)c(O)c21	127*	-19	3	3	6	1
